# Compound activity (PubChem)
# HCT116 bCat-KO = beta-catenin-lacking colon tumor cell growth suppression. 140,000 tested, 1.5% active. HCT116 beta-catenin knockout viability, CellTiter-Glo, 60 h; hits give low values. viability, % at 10 µM;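 active means viability at or under a set limit, the compound median less 4 SD, cut at about 6% in these data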;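 further: 0% = Hyamine 1622 control at 20 µM and 100% = untreated cell control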
# HUVEC prolif 384 = inhibitors of human endothelial cell proliferation; HUVEC proliferation, CellTiter-Glo luminescence, 72 h; hits give low values; viability, % at 10 µM (by protocol); 86,000 tested, 1.1% active; AID 648;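 active means viability at or below 30%; inactive means viability above 30%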;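 further: 100% = median luminescence of DMSO-only cell control wells on each plate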
# HCT116 PTEN-null = suppresses growth of cells with PTEN deletion; HCT116 PTEN-null viability, CellTiter-Glo, 60 h; hits give low values; viability, % at 10 µM; 140,000 tested, 1.2% active; AID 827;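 active means viability at or below a set limit, 4 SD under the median of all tested compounds, cut at about 3.7% in these data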;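 further: PTEN knockout HCT116 line with beta catenin targeted HCT116 as companion control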
# H69AR growth 86K = growth inhibitors of human H69AR lung tumor cells | H69AR lung tumor viability, ATP luminescence, 72 h; hits give low values | viability, % at 10 µM | 85,000 tested, 6% active | AID 598;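 active means viability at or below 40%; inactive means viability above 40%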;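 further: multidrug resistant small cell line overexpressing MRP-1 efflux transporter; 100% = mean luminescence of untreated control wells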
# Lung fibro prol = blocks proliferation of human lung fibroblasts | LL 47 human lung fibroblast viability, ATP luminescence; hits give low values | viability, % at 10 µM | 85,000 tested, 1.1% active | AID 719;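 active means viability at or below 50% in the single dose screen; inactive means viability above 50%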;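 further: compound exposure lasted 72 h before the ATP readout; 100% = median luminescence of untreated cell-only wells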
#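 Benchmarks: Cell-only wells, no compound | Test system: LL 47 human lung fibroblasts, passage 12 or lower | Input: 1,150 cells/well | Measured by: CellTiter-Glo luminescence measuring cellular ATP | Medium: IMEM, 15% FBS supplement | Schedule: Overnight attachment after seeding, then 72 h compound exposure at 37 °C | Doses: Compound addition at 0.1% DMSO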
# Active calls of the source: *; x = not tested or not shown. Shown is part of a subset that was picked to be rich in hits.
SMILES,HCT116 bCat-KO,HUVEC prolif 384,HCT116 PTEN-null,H69AR growth 86K,Lung fibro prol
Cn1c(N)c(S(=O)(=O)c2ccc(Br)cc2)c2nc3ccccc3nc21,77,63,84,13*,97
CC(=O)NC(c1ccco1)c1ccc2cccnc2c1O (configuration not stated),5.1*,4.6*,6,43,2.2*
CCN(Cc1nc2ccccc2c(=O)[nH]1)Cc1nc2cc(OC)c(OC)cc2c(=O)[nH]1,97,93,100,15*,103
CC(=O)OCCCNc1cc(Sc2ccc(C)cc2)c2nonc2c1[N+](=O)[O-],3.6*,x,3.8*,x,x
N#CCc1nc2c3c4c(sc3ncn2n1)CCCC4,93,16*,95,93,95
COc1ccc(C(=O)NC(=S)Nc2ccc3c4c(cccc24)CC3)cc1OC,87,x,89,x,x
CC(=O)OCCNc1cc(Sc2nc3ccccc3[nH]2)c2nonc2c1[N+](=O)[O-],1.6*,x,1.5*,x,x
N#Cc1cc2c(nc1SCC(=O)Nc1sc3c(c1C#N)CCC3)CCCCC2,84,79,75,20*,86
COc1ccc(-c2nnc(SCc3c(C)noc3C)n2N)cc1OC,95,101,105,85,109
CCCc1nc([N+](=O)[O-])c(S(=O)(=O)c2ccccc2)n1CC(C)C,3.3*,x,2.9*,x,x
CCn1c(C2CC(=O)N(Cc3ccccc3)C2)nc2ccccc21 (configuration not stated),100,90,103,85,92
CCCNC(=O)c1ccc(C2SCC(=O)N2CCc2ccccc2)cc1 (configuration not stated),83,x,83,x,x
Cc1noc(C)c1C(=O)OCC(=O)NCCC1=CCCCC1,93,97,103,74,107
COC(=O)c1cc(=O)n(Cc2ccc3c(c2)OCO3)c(=Nc2ccc(F)cc2)s1,27,60,16,7.9*,85
CCCCC(=O)Nc1ccc(NC(=S)NC(=O)CCCCl)cc1OC,91,x,94,x,x
Cc1ccc(-n2c(Cn3nc(C(F)F)cc3C(F)F)n[nH]c2=S)cc1,102,x,107,x,x
Cc1c2ccccc2nc2c(F)c(NCCO)c(F)c(F)c12,56,x,68,x,x
CCOC(=O)C(C(C)=O)c1c(Br)c(O)c(O)c2c(C(=O)c3ccc(C)cc3)coc12 (configuration not stated),1.3*,60,1.7*,1.4*,10*
O=C(/C=C/c1ccc2c(c1)OCO2)c1ccco1,18,x,20,x,x
Cc1cc(N2CCN(C(=O)c3ccco3)CC2)n2nc(C)c(-c3ccc(Cl)cc3)c2n1,x,34,x,16*,50
COC(=O)CCSc1cc(NCCOC(C)=O)c([N+](=O)[O-])c2nonc12,96,x,96,x,x
CCCCOCCCNc1ncnc2c1[nH]c1ccccc12,13,71,14,39*,91
CCc1ccc(C2=NNC(=Nc3cccc(S(=O)(=O)N(C)C)c3)SC2)cc1,3.9*,x,4,x,x
c1ccc2c(c1)oc1c(NCCCn3ccnc3)ncnc12,99,86,100,87,106
CNC(=O)COC(=O)/C=C/c1c(C)nn(-c2ccccc2)c1C,77,x,91,x,x
SMILES,HCT116 bCat-KO,HUVEC prolif 384,HCT116 PTEN-null,H69AR growth 86K,Lung fibro prol
O=C(CC(Sc1ccccc1)c1cccs1)c1ccco1 (configuration not stated),52,88,62,1.9*,x
CCCSc1nc2c(cnn2-c2ccc(C)cc2)c(=O)[nH]1,70,11*,53,13*,91
Cc1ccc(C)c(CSc2nnc(CCN)o2)c1,76,55,87,31*,71
COc1cccc(C2C3=C(CC(C)(C)CC3=O)Nc3cc4c(cc32)OCO4)c1 (configuration not stated),94,78,94,32*,94
Cc1ccc(S(=O)(=O)c2c(C)nn(C(C)(C)C)c2OC(=O)c2ccco2)cc1,93,14*,121,54,109
CC(=O)C(Sc1ncnc2c1nnn2-c1ccc(F)cc1)C(=O)N(C)C (configuration not stated),99,89,99,12*,107
CCCCNc1c2c3c(cccc3n(C)c1=O)C(=O)c1ccccc1-2,39,52,40,16*,83
Cc1cc(NC(=O)c2ccc3c(c2)OCCO3)no1,79,85,72,34*,96
COC(=O)c1ccc2c(=O)[nH]c(CN3c4ccccc4CC3C)nc2c1 (configuration not stated),96,84,92,51,100
CCOC(=O)Nc1sc2c(c1C#N)CCC(C)C2 (configuration not stated),89,98,104,99,83
Cc1ccc(-c2[nH]c3ccccc3c2SCCNC(=O)c2ccc(S(=O)(=O)N3CCOCC3)cc2)cc1,0.8*,x,0.8*,x,x
CN1CCN(c2ccc(Cl)cc2NC(=O)c2nn(-c3ccccc3)c(=O)c3ccccc23)CC1,80,82,70,4.9*,97
Cc1c(/C=C/C(=O)c2ccc(Cl)s2)cnn1C,59,100,52,61,97
Cc1c(C#N)c2ccccc2n1CC(=O)NCCc1c[nH]c2ccccc12,73,74,70,37*,77
N#CC1=C(SCC(=O)c2ccccc2)NC2=C(C(=O)CCC2)C1c1ccco1 (configuration not stated),12,44,9,16*,64
Cc1ccc(S(=O)(=O)c2cc3c(=O)n4cccc(C)c4nc3n(CC3CCCO3)c2=N)cc1 (configuration not stated),x,79,x,40*,94
COc1ccc(OC)c(NS(=O)(=O)c2ccc3c(c2)CCC(=O)N3)c1,80,102,82,84,103
Cn1c(Cc2cccs2)nnc1SCC(=O)N1CCCc2ccccc21,102,84,104,92,101
CCOC(=O)c1ccc2c(c1)nc(COc1ccccc1C#N)n2CC,x,78,x,20*,99
COc1cc(C)c(Cl)cc1S(=O)(=O)n1cnc(C)c1,101,88,102,86,92
CC(C(=O)Oc1ccc2c(c1)OCO2)N1C(=O)c2ccccc2C1=O (configuration not stated),96,91,89,98,94
CN1c2ccccc2C(C)(C)[C@]12C=Cc1cc(O)ccc1O2,30,49,31,8.6*,88
CC(C)n1nc(C(=O)Nc2nc3ccc(S(C)(=O)=O)cc3s2)c2ccccc2c1=O,29,107,29,92,50*
CCOC(=O)N1CCN(C(=O)c2cc(-c3ccc(OCC)cc3)nc3ccccc23)CC1,18,48,15,16*,53
Clc1ccc(-c2nnc(-c3ccccc3)c(N3CCSCC3)n2)cc1,66,x,62,x,x
Cc1ccc(O)c(-c2cc(C(=O)Nc3ccc(S(=O)(=O)N4CC(C)OC(C)C4)cc3)[nH]n2)c1 (configuration not stated),33,77,26,17*,89
